# According to ChEMBL document CHEMBL4049430, “Indazole-6-phenylcyclopropylcarboxylic Acids as Selective GPR120 Agonists with in Vivo Efficacy” (J Med Chem, 2017):
# Calls of active or inactive are those of the source. No cut-off for these calls is given here.
# Tests used:
# [1] = target: Free fatty acid receptor 1 (Mus musculus) (UniProt Q76JU9); test: Agonist activity at mouse GPR40 expressed in HEK293 cells assessed as increase in intracellular calcium level after 5 mins by FLUO-4-AM dye-based FLIPR assay relative to control; format: functional, cell-based
# Method in brief: (§1)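 HEK293s cells stably expressing mouse GPR40 were seeded 24 h before assay and loaded for 1 h with calcium 3/Fluo-4 AM in HBSS, 20 mM HEPES, 0.01% BSA, 2.5 mM probenecid, pH 7.4. FLIPR Tetra took 10 baseline reads, then read for 5 min after addition. Runs were in duplicate, 9 points, 100 μM to 7 nM final, as % of maximal eladic acid control.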
# [2] = target: Free fatty acid receptor 1 (Mus musculus, UniProt Q76JU9); test: Agonist activity at mouse GPR40 expressed in HEK293 cells assessed as increase in intracellular calcium level after 5 mins by FLUO-4-AM dye-based FLIPR assay; format: functional, cell-based; method in brief: as §1
# [3] = Clearance in mouse at 2.5 mg/kg, iv after 24 hrs; format: ADME, organism-based; conditions: in vivo
# Mus musculus [4] = test: Toxicity in mouse at 300 mg/kg, po after 1 hr; format: organism-based; conditions: in vivo
# [5] = target: T1, Free fatty acid receptor 4 (Homo sapiens, UniProt Q5NUL3); test: Agonist activity at human GPR120 expressed in CHO-FlpIn cells after 15 mins by DMR assay; format: cell-based
# T1 sequence (Q5NUL3 whole entry): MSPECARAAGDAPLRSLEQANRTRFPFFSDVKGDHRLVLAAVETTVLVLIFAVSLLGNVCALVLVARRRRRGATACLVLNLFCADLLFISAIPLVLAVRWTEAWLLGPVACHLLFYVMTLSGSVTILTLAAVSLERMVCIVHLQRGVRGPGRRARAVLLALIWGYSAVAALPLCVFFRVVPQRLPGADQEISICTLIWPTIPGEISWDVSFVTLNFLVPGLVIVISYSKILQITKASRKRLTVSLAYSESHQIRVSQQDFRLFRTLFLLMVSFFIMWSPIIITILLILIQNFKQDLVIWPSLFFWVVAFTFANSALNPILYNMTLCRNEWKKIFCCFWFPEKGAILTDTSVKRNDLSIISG
# Method in brief: (§2)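 Cryopreserved CHO FlpIn cells stably expressing human or mouse GPR120 were seeded 48 h before assay, serum-starved for 24 h, then held 2 h in HBSS/20 mM HEPES/0.01% BSA (pH 7.4) with 0.5% DMSO. DMR was read over a 10 min baseline and for 15 min after addition. Runs were in duplicate, 10 points, 16 μM to 0.8 nM final, as % of maximal control agonist.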
# [6] = target: 3',5'-cyclic-AMP phosphodiesterase 4D (Homo sapiens, UniProt Q08499); test: Inhibition of phosphodiesterase 4D (unknown origin)
# [7] = Apparent permeability across apical to basolateral side in human Caco2 cells; conditions: Caco-2
# [8] = Drug uptake in mouse blood at 150 mg/kg, po after 2 hrs; format: ADME, organism-based; conditions: read-out: Drug uptake
# Mus musculus [9] = test: Toxicity in mouse at 150 mg/kg, po after 2 hrs; format: organism-based; conditions: in vivo
# [10] = Drug uptake in mouse blood at 300 mg/kg, po after 1 hr; format: ADME, organism-based; conditions: read-out: Drug uptake
# [11] = Ratio of unbound drug level in mouse brain to blood at 5 mg/kg administered through oral gavage after 2 hrs; conditions: brain/blood
# [12] = Drug uptake in mouse brain at 300 mg/kg, po after 1 hr; format: ADME, organism-based; conditions: read-out: Drug uptake
# [13] = (§3) Oral bioavailability in mouse at 5 mg/kg after 24 hrs; format: ADME, organism-based; conditions: in vivo
# [14] = target: T2, Free fatty acid receptor 4 (Mus musculus, UniProt Q7TMA4); test: Agonist activity at mouse GPR120 expressed in CHO-FlpIn cells after 15 mins by DMR assay; format: cell-based; method in brief: as §2
# T2 sequence (Q7TMA4 whole entry): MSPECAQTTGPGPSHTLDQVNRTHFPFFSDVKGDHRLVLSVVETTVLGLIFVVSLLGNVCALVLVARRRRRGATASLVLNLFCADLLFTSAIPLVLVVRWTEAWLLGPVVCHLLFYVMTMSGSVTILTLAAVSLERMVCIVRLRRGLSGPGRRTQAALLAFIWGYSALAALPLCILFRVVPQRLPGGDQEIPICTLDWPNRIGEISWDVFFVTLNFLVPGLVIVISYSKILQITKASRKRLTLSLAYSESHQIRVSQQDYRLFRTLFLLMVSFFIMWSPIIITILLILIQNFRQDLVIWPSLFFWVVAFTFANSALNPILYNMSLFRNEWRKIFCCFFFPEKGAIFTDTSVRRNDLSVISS
# [15] = Cmax in mouse at 5 mg/kg administered through oral gavage after 24 hrs; format: ADME, organism-based; set-up: dose 5 mg/kg, route oral; conditions: in vivo
# [16] = Volume of distribution at steady state in mouse at 2.5 mg/kg, iv after 24 hrs; format: ADME, organism-based; conditions: in vivo, read-out: Vdss
# [17] = Protein binding in mouse plasma assessed as unbound fraction after 24 hrs by equilibrium dialysis; format: ADME, cell-free
# [18] = target: T3, Free fatty acid receptor 4 (Mus musculus) (UniProt Q7TMA4); test: Agonist activity at mouse GPR120 expressed in CHO-FlpIn cells after 15 mins by DMR assay relative to control; format: cell-based; method in brief: as §2
# T3 sequence (whole entry): T2 sequence (Q7TMA4 whole entry)
# [19] = Ratio of drug level in mouse brain to blood at 5 mg/kg administered through oral gavage after 2 hrs; format: ADME, organism-based
# MDR1 = test: Efflux ratio of permeability in MDCK2-MDR1 cells at 10 uM; conditions: dog, MDCK-MDR1
# [20] = target: T4, Free fatty acid receptor 4 (Homo sapiens) (UniProt Q5NUL3); test: Agonist activity at human GPR120 expressed in CHO-FlpIn cells after 15 mins by DMR assay relative to control; format: cell-based; method in brief: as §2
# T4 sequence (whole entry): T1 sequence (Q5NUL3 whole entry)
# [21] = Octanol-buffer partition coefficient, log D of the compound at pH 7.4 after 30 mins by LC-UV based shake-flask method
# Mus musculus [22] = test: Toxicity in mouse at 50 mg/kg, po; format: organism-based; conditions: in vivo
# Mus musculus [23] = test: as §3; format: ADME, organism-based; conditions: in vivo, 24 h
# [24] = Drug uptake in mouse brain at 50 mg/kg, po after 2 hrs; format: ADME, organism-based; conditions: read-out: Drug uptake
# [25] = Cmax in mouse blood at 50 mg/kg, po; format: ADME, organism-based; set-up: dose 50 mg/kg, route oral
# [26] = Volume of distribution at steady state in mouse at 1 mg/kg, iv after 24 hrs; format: ADME, organism-based; conditions: in vivo, read-out: Vdss
# [27] = Ratio of unbound drug level in wild-type mouse brain to blood at 100 mg/kg administered through oral gavage 30 mins prior to glucose challenge measured after 90 mins; conditions: brain/blood
# Adenosine receptor A2a = Adenosine receptor A2a (Homo sapiens, UniProt P29274); test: Inhibition of Adenosine A2A receptor (unknown origin)
# [28] = Ratio of unbound drug level in GPR120 knockout mouse brain to blood at 100 mg/kg administered through oral gavage 30 mins prior to glucose challenge measured after 90 mins; conditions: in vivo, 1.5 h
# Mus musculus [29] = test: Antidiabetic activity in C57BL/6J mouse assessed as reduction in glucose excursion at 100 mg/kg administered through oral gavage 30 mins prior to glucose challenge measured after 90 mins by OGTT relative to control; format: functional; set-up: scale not given: the % may be the effect or the level left
# Method in brief: (§4)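 OGTT used in-house C57BL/6J mice aged 10–11 weeks. GPR120 knockout and wild-type controls were bred in house, back-crossed onto C57BL/6J, and used at 9–10 weeks. Compound was given as a suspension: a concentrated stock was made at rt the day before and diluted on study day to the dosing concentrations.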
# Mus musculus [30] = test: Antidiabetic activity in wild-type mouse assessed as reduction in glucose excursion at 100 mg/kg administered through oral gavage 30 mins prior to glucose challenge measured after 90 mins by OGTT relative to control; format: functional; set-up: scale not given: the % may be the effect or the level left; method in brief: as §4
# Mus musculus [31] = test: Antidiabetic activity in GPR120 knockout mouse assessed as reduction in glucose excursion at 100 mg/kg administered through oral gavage 30 mins prior to glucose challenge measured after 90 mins by OGTT; format: functional, organism-based; method in brief: as §4
# [32] = Clearance in mouse at 1 mg/kg, iv after 24 hrs; format: ADME, organism-based; conditions: in vivo
# Free fatty acid receptor 1, sequence (Q76JU9 whole entry): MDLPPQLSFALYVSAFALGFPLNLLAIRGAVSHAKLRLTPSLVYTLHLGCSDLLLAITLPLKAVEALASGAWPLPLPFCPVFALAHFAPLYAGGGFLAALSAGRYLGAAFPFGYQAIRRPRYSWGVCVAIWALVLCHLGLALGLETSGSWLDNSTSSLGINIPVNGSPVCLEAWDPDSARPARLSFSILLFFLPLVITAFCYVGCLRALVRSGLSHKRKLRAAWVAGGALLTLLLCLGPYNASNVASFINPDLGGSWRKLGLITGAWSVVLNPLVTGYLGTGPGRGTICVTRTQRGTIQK
# Free fatty acid receptor 1 (Mus musculus), sequence (Q76JU9 whole entry): as above
# Adenosine receptor A2a, sequence (P29274 whole entry): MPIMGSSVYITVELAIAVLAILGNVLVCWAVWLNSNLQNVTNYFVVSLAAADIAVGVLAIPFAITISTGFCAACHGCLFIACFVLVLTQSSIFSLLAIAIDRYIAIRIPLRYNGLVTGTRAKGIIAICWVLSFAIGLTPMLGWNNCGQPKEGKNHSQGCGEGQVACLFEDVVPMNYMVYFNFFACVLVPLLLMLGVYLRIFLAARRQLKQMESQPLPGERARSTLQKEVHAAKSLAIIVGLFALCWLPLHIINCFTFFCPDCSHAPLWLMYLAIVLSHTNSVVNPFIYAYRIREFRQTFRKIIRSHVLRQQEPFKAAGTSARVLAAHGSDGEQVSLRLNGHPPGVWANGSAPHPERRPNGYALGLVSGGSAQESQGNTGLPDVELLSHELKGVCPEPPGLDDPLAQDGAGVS
# 3',5'-cyclic-AMP phosphodiesterase 4D, sequence (Q08499 whole entry): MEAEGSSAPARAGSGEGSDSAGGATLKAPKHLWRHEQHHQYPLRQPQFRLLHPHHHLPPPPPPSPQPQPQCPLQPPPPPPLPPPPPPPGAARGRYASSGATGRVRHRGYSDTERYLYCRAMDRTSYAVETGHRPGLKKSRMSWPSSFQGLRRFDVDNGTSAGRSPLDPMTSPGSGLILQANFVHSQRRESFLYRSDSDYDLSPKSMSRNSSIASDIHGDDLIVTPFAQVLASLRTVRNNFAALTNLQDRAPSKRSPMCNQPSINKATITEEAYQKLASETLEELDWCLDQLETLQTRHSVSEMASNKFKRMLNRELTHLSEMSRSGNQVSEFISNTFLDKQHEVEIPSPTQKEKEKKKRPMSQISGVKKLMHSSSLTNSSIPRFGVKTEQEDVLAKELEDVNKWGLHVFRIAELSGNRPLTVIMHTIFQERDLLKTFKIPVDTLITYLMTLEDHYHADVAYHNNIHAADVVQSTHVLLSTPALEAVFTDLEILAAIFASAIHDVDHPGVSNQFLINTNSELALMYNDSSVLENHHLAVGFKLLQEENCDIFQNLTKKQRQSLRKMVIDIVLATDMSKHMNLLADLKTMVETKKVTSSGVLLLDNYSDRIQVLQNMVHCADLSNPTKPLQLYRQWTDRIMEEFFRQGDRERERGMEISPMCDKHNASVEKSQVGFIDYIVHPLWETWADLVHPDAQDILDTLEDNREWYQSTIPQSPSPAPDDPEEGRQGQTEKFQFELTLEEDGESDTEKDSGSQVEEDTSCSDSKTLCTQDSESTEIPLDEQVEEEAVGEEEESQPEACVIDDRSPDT
Efficacy [1] [%],EC50 [2] [nM],clearance [3] [mL/min/kg],EC50 [5] [nM],Papp A→B [7] [×10⁻⁶ cm/s],Kp uu at 2 h [11],bioavailability [13] [%],EC50 [14] [nM],Cmax [15] [µM],Vd [16] [L/kg],fraction unbound at 24 h [17],Efficacy [18] [%],Kp at 2 h [19],efflux ratio at 10 µM (MDR1),Efficacy [20] [%],logD at 0.5 h [21],Compound,Activity (Mus musculus [9]),other results
1,> 100000,9.3,470,31,0.86,126,410,5.4,1.5,0.0048,99,2.3,2,102,3.8,COc1nn(-c2ccccn2)c2cc(-c3ccc([C@H]4C[C@@H]4C(=O)O)cc3)ccc12,Non-Toxic,Activity (Mus musculus [4]): Toxic; IC50 [6]: 1600 nM; concentration at 2 h [8]: 126 µM; concentration at 1 h [10]: 284 µM; concentration at 1 h [12]: 207 µM
19,> 100000,5.2,510,29,0.45,–,620,8.2,1,0.0053,103,2,0.59,93,3.8,COc1nn(-c2ccccn2)c2cc(-c3ccc([C@H]4C[C@@H]4C(=O)O)cc3)cc(F)c12,Toxic,Activity (Mus musculus [22]): Non-Toxic; F (Mus musculus [23]): 159%; concentration at 2 h [24]: 147 µM; Cmax [25]: 97 µM
2,> 100000,–,740,76,0.14,131,1000,3.3,–,0.021,79,0.37,2.8,66,2.6,Cc1ccc(-n2nc(C)c3cnc(-c4ccc([C@H]5C[C@@H]5C(=O)O)cc4F)cc32)nc1,–,Vd [26]: 2.4 L/kg; Kp uu at 1.5 h [27]: 0.12; Ki (Adenosine receptor A2a): 1700 nM; Ratio [28]: 0.12; Activity (Mus musculus [29]): 45%; Activity (Mus musculus [30]): 47%; Activity (Mus musculus [31]): inactive; clearance [32]: 13 mL/min/kg
